# Shown are actives, neighbours in structure and some others; about 1.5% of the full set was active somewhere.
# CSN inh: inhibitors of CSN-mediated cullin deneddylation, primary screen, biochemical, fluorescence polarization, uHTS; Purified CSN, SCF-Nedd8-OG deneddylation; inhibition, % at 12.5 µM; 360,000 compounds, 0.38% hits;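 active = pattern-corrected inhibition above about 35%, with an unprinted fluorescence ratio check between 0.5 and 1.5, limit read from the data, passing the limit was not always enough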;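 also: 0% = enzyme with substrate and 100% = substrate without enzyme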
# Target sequence (Q92905 whole entry, looked up, one chain of several): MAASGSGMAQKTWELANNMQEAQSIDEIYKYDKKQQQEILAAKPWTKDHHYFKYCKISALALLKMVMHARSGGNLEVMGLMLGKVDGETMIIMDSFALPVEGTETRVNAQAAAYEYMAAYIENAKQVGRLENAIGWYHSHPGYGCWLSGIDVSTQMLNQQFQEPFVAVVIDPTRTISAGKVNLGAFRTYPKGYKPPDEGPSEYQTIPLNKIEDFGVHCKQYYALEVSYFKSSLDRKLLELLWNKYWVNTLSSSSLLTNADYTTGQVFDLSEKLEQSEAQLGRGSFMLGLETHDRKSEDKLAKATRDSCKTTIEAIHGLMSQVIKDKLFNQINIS
#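 Assay system: HEK293T-derived human Csn5 enzyme; quantity: 0.24 nM enzyme; medium: Tris/NaCl/DTT buffer, pH 7.5; also added: substrate SCFSkp2-Nedd8OG, 10 nM; doses: 12.5 µM compound; schedule: 90 min reaction at room temperature; signal: FP; read-out: % inhibition of substrate cleavage by Csn5; benchmarks: substrate-only high control, full reaction low control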
# EBNA-1 inhibitor: EBNA-1 DNA-binding inhibitors, primary screen, biochemical, fluorescence polarization; inhibition, % at 14.8 µM; 300,000 compounds, 0.34% hits; AID 1950, 2009; in the data active = inhibition above about 28%
# LANA-H2A inh: blockers of LANA interaction with H2A/H2B – biochemical, FP readout, HTS, primary screen | 320,000 compounds, 0.6% hits | inhibition, % (test concentration not listed) | cell-free LANA-H2A/H2B peptide, fluorescence polarization | Protein LANA1 (Human herpesvirus 8 type P (isolate GK18)), Q9QR71; in the data active = inhibition mostly above about 10%, no sharp cut-off; inactive = mostly below about 6.7%
# ZTA DNA inh: counter-screen for EBNA-1 inhibitors: inhibitors of Epstein-Barr virus ZTA. inhibition, % at 11 µM. ZTA-DNA binding, fluorescence polarization. P03206. 320,000 compounds, 0.15% hits; in the data active = inhibition above about 33%
# Target sequence (P03206 whole entry, looked up): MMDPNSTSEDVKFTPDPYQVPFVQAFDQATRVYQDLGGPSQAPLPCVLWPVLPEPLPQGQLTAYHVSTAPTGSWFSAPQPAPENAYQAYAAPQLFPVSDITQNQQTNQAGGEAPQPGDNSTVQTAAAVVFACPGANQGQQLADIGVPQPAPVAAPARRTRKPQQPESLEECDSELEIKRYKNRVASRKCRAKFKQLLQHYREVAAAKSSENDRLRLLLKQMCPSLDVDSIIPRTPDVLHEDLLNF
# Bfl-1 A1 inh: caspase 3/7 activation in MEF A1-2A-BIM cells, primary screen, A1 inhibitor project, cell-based, luminescence, HTS | Caspase-Glo 3/7 luminescence, 3 h; percent of clofoctol response, vehicle zero | caspase activation, % (no concentration beside the values) | 330,000 compounds, 0.066% hits | AID 2462, 2010;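 active = over half of replicate activation scores above 10%, or exactly half above 10 with the replicate mean above 10; inconclusive = replicate mean below 10 yet half the replicates above 10; inactive = over half of replicates below 10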
# HNF4A DNA FP: change in binding of human HNF4A to DNA, primary screen, biochemical, fluorescence polarization, FITC-DNA; Hepatocyte nuclear factor 4-alpha (Homo sapiens), P41235; 1 h; activity change, % at 10 µM; 360,000 compounds, 0.3% hits; AID 1224865, 2016; in the data active = activity change above about 30%, passing the limit was not always enough
# The depositor's hits bear a star; ? = inconclusive; nt = not tested or not shown; + = active, no number.
SMILES,CSN inh,EBNA-1 inhibitor,LANA-H2A inh,ZTA DNA inh,Bfl-1 A1 inh,HNF4A DNA FP
CCCCn1c(O)c(N=Nc2ccccc2O)c2ccccc21,13,nt,1,-3,?,84*
O=C(CSC1=N/C(=C/c2ccco2)C(=O)N1c1ccc(OC(F)F)cc1)NC1CCS(=O)(=O)C1 (stereo not drawn),3,-2,-12,1,-1,24
O=C(CCN1CCN(Cc2ccccc2)CC1)NNC(=O)Nc1cccc([N+](=O)[O-])c1,1,nt,16*,nt,0,-1
O=C1CC(=O)Nc2cc(S(=O)(=O)N3CCN(c4ccc([N+](=O)[O-])cc4)CC3)ccc2N1,-2,-2,3,10,0,-4
COc1cccc2c1OCC(CN1CCN(Cc3ccccc3)C(CCO)C1)=C2 (stereo not drawn),2,-6,4,8,0,-5
O=C(Nc1ccncc1NC(=O)c1cccc([N+](=O)[O-])c1)c1cccc([N+](=O)[O-])c1,41*,1,-5,-2,0,-5
CCN1C(=O)[C@@H]2Cc3c([nH]c4ccccc34)C(c3ccc(OC)cc3)N2C1=S (stereo partly drawn),24,-5,1,-7,-3,43*
Cc1ccc(NC(=O)CSc2nnc(CNC(=O)c3ccco3)n2C)cc1C,43*,-9,nt,-3,3,-2
COc1ccc(CC(=O)Oc2ccc(Cl)cc2Br)cc1S(=O)(=O)N1CCOCC1,1,9,0,10,1,-1
CCOc1cc(/C=N/Nc2cc(C)nc(-n3nc(C)cc3C)n2)ccc1O,4,2,3,-8,8.6*,-3
COC(=O)c1cccc(NC(=O)CC2C(=O)NCCN2C(=O)Nc2ccccc2)c1 (stereo not drawn),1,12,189*,3,-1,-4
COc1cccc2c1OCC(CN1CCN(Cc3ccccc3F)C(CCO)C1)=C2 (stereo not drawn),-4,+,-3,130*,1,0
CC(C)(C)N(Cc1ccccc1)C(=O)c1ccc(Br)o1,-4,5,9.6*,15,0,-2
CCOC(=O)c1c(-n2c(C)cc(C=O)c2C)sc2c1CCCC2,4,7,0,-3,1,1
O=C(Nc1ccc(CN2CCOCC2)cc1)c1ccc(-c2cccc([N+](=O)[O-])c2)o1,0,3,26*,5,0,0
O=c1cc(-c2ccccc2Cl)oc2c(NS(=O)(=O)c3cc(Cl)cc(Cl)c3O)ccc(O)c12,47*,24,0,16,1,-22
O=C(COC(=O)C1CC2C=CC1C2)NCc1ccc(F)cc1 (stereo not drawn),5,6,-4,1,0,-4
CCCCCc1c(C)nc(N2CCc3ccccc3C2)[nH]c1=O,3,nt,nt,nt,nt,0
COC(=O)c1cc(NC(=O)CC2C(=O)NCCN2C(=O)c2ccccc2)cc(C(=O)OC)c1 (stereo not drawn),1,-7,-3,18,0,-2
O=C(NN1C(=O)/C(=C/C=C/c2ccco2)SC1=S)c1ccccc1O,74,37*,-3,49*,0,-22
O=C(NNc1cc(N2CCCC2)nc(N2CCCC2)n1)c1ccc([N+](=O)[O-])cc1,41*,-13,8,-4,0,3
Cc1ccc(C)n1-c1sc2c(c1C(=O)O)CCCC2,39*,-3,0,-6,0,-42
CCn1ncc(C2=NOC(C(=O)NCc3ccc(Cl)cc3)C2)c1C (stereo not drawn),-2,-2,58*,-2,1,-2
Cc1cccc(NC(=O)CCSc2nnc(Cc3ccccc3)o2)c1,-2,7,-1,8,-1,-1
CC(C)(C)c1ccc(C(=O)NNc2cc(N3CCCCC3)nc(N3CCCCC3)n2)cc1,1,-1,18,-11,1,-5
SMILES,CSN inh,EBNA-1 inhibitor,LANA-H2A inh,ZTA DNA inh,Bfl-1 A1 inh,HNF4A DNA FP
CC1NC(=O)c2cc3ccccc3cc2-n2c1nc1ccccc1c2=O (stereo not drawn),-1,nt,nt,nt,nt,0
O=C(OCCCN=C1NS(=O)(=O)c2ccccc21)c1ccc([N+](=O)[O-])cc1,-13,2,4,10,1,1
CCNC(=O)CSC1=N/C(=C\c2ccc(O)c(OCC)c2)C(=O)N1c1ccc(OC(F)F)cc1,47*,-8,-11,12,1,90*
COc1ccccc1/C=C/C(=O)OCC(=O)NC(=O)NC1CCCC1,5,nt,1,nt,1,1
COc1ccc2[nH]cc(CCNS(=O)(=O)c3ccc(F)cc3)c2c1,1,2,-2,-1,-1,1
COc1cc(/C=C2\SC(=S)N(NC(=O)c3ccccc3OC)C2=O)ccc1O,5,nt,-1,nt,-1,48*
CCc1ccc(S(=O)(=O)Nc2ccc(O)c3c(=O)cc(-c4ccccc4Cl)oc23)cc1,3,8,5,-6,0,0
O=C(COC(=O)C1CC2C=CC1C2)NCc1ccco1 (stereo not drawn),35*,5,-4,11,1,-11
CC1(C)CC(c2nc(-c3ccccc3)cs2)CCS1 (stereo not drawn),97*,8,-7,-12,0,17
COc1cccc(C2CC(c3ccc(Cl)cc3Cl)Nc3nc(N)nn32)c1 (stereo not drawn),6,3,10.0*,7,0,0
COc1ccccc1CC(O)CC1c2c(cc3c(c2OC)OCO3)CCN1C (stereo not drawn),4,nt,nt,nt,nt,-1
CC(=O)c1c(C)[nH]c(C(=O)COC(=O)c2c(-c3ccccc3)noc2C)c1C,2,nt,1,nt,-1,-1
COc1cc(CC(=O)N2CCN(S(=O)(=O)c3ccc(C)cc3)CC2)cc(OC)c1OC,-2,nt,5,nt,1,-5
COc1ccc(NS(=O)(=O)c2cc(NC(=O)/C=C/c3cccs3)ccc2N2CCOCC2)cc1,-8,73*,-8,-18,0,1
COc1cc(/C=C2\SC(=S)N(NS(=O)(=O)c3ccccc3)C2=O)ccc1O,31,-4,-9,-1,0,30
CCCCn1c(O)c(N=Nc2ccccn2)c2ccccc21,4,6,-1,-13,1,4
Cc1nc(N2CCc3ccccc3C2)[nH]c(=O)c1Cc1ccccc1,6,3,11*,-30,-1,2
COc1ccc(N2CC(C(=O)N[C@@H](CC(C)C)C(=O)NC3CCCC3)CC2=O)cc1 (stereo partly drawn),1,-1,0,2,1,-2
